Results on three compounds are retold here after ChEMBL document CHEMBL4400513, “Aurone derivatives as promising antibacterial agents against resistant Gram-positive pathogens” (Eur J Med Chem, 2019).

Each structure is given as a SMILES string. ≈ marks a conversion by molar mass, not a printed value. Calls of active or inactive are those of the source. No cut-off for these calls is given here. Some results are limits rather than exact numbers.

One data set has as its system Penicillium verrucosum. Description: Antifungal activity against Penicillium verrucosum after 2 to 5 days by two-fold serial dilutions method. The class given is functional. The procedure, abridged: (§1)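 Broth two-fold serial dilution MIC, 0 to 500 µM (1:2 steps), from 200 mM DMSO stocks; 0.2% DMSO final as vehicle control. Inoculum about 10^5 cells/mL. Strains maintained on potato dextrose agar and in RPMI medium. Plates held at room temperature for 2 to 5 days, OD600 read; MIC = lowest concentration preventing visible growth; independent triplicate.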

For another data set, the system named is Aspergillus ochraceus. Description: Antifungal activity against Aspergillus ochraceus after 2 to 5 days by two-fold serial dilutions method. The class given is functional. The procedure, abridged:
as §1

Data set [1] has as its system Blautia producta. Description: Bactericidal activity against Clostridium coccoides in anaerobic condition. The format is functional, organism-based. The procedure, abridged: (§2)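 From the MIC plates, 10 µL from each well without growth was streaked onto agar suited to the organism and incubated under that organism's growth conditions. Colonies were then counted; MBC = lowest concentration allowing ≤1 colony, i.e. killing 99.9% of bacteria.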

Data set [2] relates to Enterococcus faecalis. The data set can be described thus: Antimicrobial activity against Enterococcus faecalis after 18 to 24 hrs in anaerobic condition by two-fold serial dilutions method. The format is functional. The procedure, abridged: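 BHI preculture at 37 °C brought to log phase (OD600 ~0.6), then ~10^5 bacteria/mL exposed to 0 to 500 µM (1:2 dilutions, 0.2% DMSO final control). Anaerobic conditions from a gas-pack system, 37 °C, 18–24 h. OD600 read; MIC = lowest concentration with no visible growth; n = 3.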

For data set [3], the system named is Helicobacter pylori. Description: Bactericidal activity against Helicobacter pylori in anaerobic condition. The format is functional, organism-based. Put shortly: as §2
Data set [4] relates to Bacteroides thetaiotaomicron. The data set can be described thus: Antimicrobial activity against Bacteroides thetaiotaomicron after 18 to 24 hrs in anaerobic condition by two-fold serial dilutions method. The format is functional. Put shortly:
(§3)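 Precultures in BHI broth at 37 °C in an anaerobic cabinet, grown to log phase (OD600 ~0.6), then seeded at ~10^5 bacteria/mL. Two-fold dilutions from 0 to 500 µM, 0.2% DMSO final as control. Plates incubated anaerobically at 37 °C for 18–24 h, OD600 read; MIC = lowest concentration giving no visible growth; independent triplicate.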

A further data set concerns Citrobacter farmeri. Description: Bactericidal activity against Citrobacter farmeri in aerobic condition. The class given is functional, organism-based. The procedure, abridged: as §2
Data set [5] has as its system Clostridium perfringens. Description: Induction of cell membrane permeability in Clostridium perfringens assessed as membrane integrity after 240 mins in anaerobic condition by propidium iodide staining-based assay relative to control. The format is functional. Put shortly: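 Log-phase bacteria resuspended in PBS at about 10^9/mL with propidium iodide 60 µM final, mixed 1:1 with two-fold serial dilutions of compound. Fluorescence (ex 530/em 590 nm) recorded over 240 min at 37 °C anaerobically. Normalised to CTAB 300 µM or nisin at 5× MIC (100% permeabilization); DMSO as vehicle. Triplicate.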

In data set [6] the test system is Blautia producta. Description: Antimicrobial activity against Clostridium coccoides after 18 to 24 hrs in anaerobic condition by two-fold serial dilutions method. The class given is functional. The procedure, abridged: as §3
Another data set has as its system Escherichia coli. The data set can be described thus: Bactericidal activity against Escherichia coli […] K88 in aerobic condition. The class given is functional, organism-based.
Data set [7] deals with Enterococcus faecalis. Description: Bactericidal activity against Enterococcus faecalis in anaerobic condition. The format is functional, organism-based. Put shortly: as §2
Data set [8] concerns Bacillus subtilis. Description: Antimicrobial activity against Nisin-resistant Bacillus subtilis after 18 to 24 hrs in aerobic condition by two-fold serial dilutions method. The class given is functional. Put shortly: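 Strains grown on LB at 37 °C aerobically, then in Mueller-Hinton broth overnight at 200 rpm and brought to log phase (OD600 ~0.6). About 10^5 bacteria/mL exposed to two-fold serial dilutions 0–500 µM, DMSO 0.2% final as control. Aerobic incubation at 37 °C for 18–24 h; OD600 read; MIC = lowest concentration inhibiting visible growth. n = 3.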

The subject of the next data set is Salmonella enterica. The data set can be described thus: Bactericidal activity against Salmonella enterica in aerobic condition. The format is functional, organism-based. Put shortly: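 MH broth; log-phase bacteria (OD600 ~0.6) diluted to ~10^5 bacteria/mL and exposed to two-fold serial dilutions (0–500 µM; 0.2% DMSO final as vehicle control) at 37 °C, aerobic, 18–24 h. MIC is the lowest concentration preventing visible growth (OD600). MBC is found by streaking 10 µL from no-growth wells onto agar; the MBC is the concentration where ≤1 colony grew. n = 3.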

Data set [9] deals with Streptococcus thermophilus. Description: Bactericidal activity against Streptococcus thermophilus in anaerobic condition. The class given is functional, organism-based. Put shortly: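 S. thermophilus grown in BHI and brought to log phase (OD600 ~0.6). It is diluted to ~10^5 bacteria/mL and exposed to two-fold serial dilutions (0–500 µM, 0.2% DMSO final) at 37 °C in an anaerobic cabinet for 18–24 h. MIC read by OD600 as the lowest concentration with no visible growth. The MBC is the concentration where ≤1 colony grew after streaking 10 µL of no-growth wells on agar. Triplicate.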

The next data set has as its system Acinetobacter baumannii. The data set can be described thus: Bactericidal activity against Acinetobacter baumannii MRS in aerobic condition. The format is functional, organism-based. Put shortly: as §2
The next data set has as its system Fusarium verticillioides. Description: Fungicidal activity against Fusarium verticillioides. The format is functional, organism-based. Put shortly: (§4)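 Filamentous fungi grown on potato dextrose agar and tested in RPMI medium with two-fold serial dilutions (0–500 µM, 0.2% DMSO final). Plates held at room temperature for 2 to 5 days, then OD600 read; MIC taken as the lowest concentration with no visible growth. The fungicidal endpoint is ≤1 colony after streaking 10 µL of no-growth wells on agar. n = 3.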

Data set [10] has as its system Clostridium perfringens. The data set can be described thus: Bactericidal activity against Clostridium perfringens in anaerobic condition. The format is functional, organism-based.
The subject of data set [11] is Bacillus subtilis. Description: Antimicrobial activity against Bacillus subtilis after 18 to 24 hrs in aerobic condition by two-fold serial dilutions method. The class given is functional. Put shortly:
(§5)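 Colonies grown overnight (~16 h) in Mueller-Hinton broth at 37 °C, 200 rpm, diluted 1/100 and grown to log phase (OD600 ~0.6), then diluted to ~10^5 bacteria/mL. Exposed to 0 to 500 µM in 1:2 series (0.2% DMSO final control), aerobic, 37 °C, 18–24 h. OD600 read; MIC = lowest concentration without visible growth; n = 3.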

A further data set deals with Stachybotrys chartarum. The data set can be described thus: Fungicidal activity against Stachybotrys chartarum. The class given is functional, organism-based. Put shortly: as §4
Another data set relates to Lactococcus lactis. The data set can be described thus: Antimicrobial activity against Lactococcus lactis after 18 to 24 hrs in aerobic condition by two-fold serial dilutions method. The format is functional. The procedure, abridged:
as §5

The next data set concerns IMR-90. Description: Cytotoxicity against human IMR90 cells assessed as reduction in cell viability after 48 hrs by Resazurin dye-based assay. The note with it: for IC50: Homo sapiens, IMR-90, 48 h; for Activity: human, imr-90, 48 h. The procedure, abridged: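 Normal human lung epithelial (BEAS-2B) and lung fibroblast (IMR-90) cells were grown in DMEM with 10% FCS. Cells were seeded at ~10^4/well, grown to confluence (48–72 h), then exposed to increasing concentrations for 48 h at 37 °C, 5% CO2, with 0.2% DMSO as control. Resazurin was added for 4 h and fluorescence read at 530/590 nm. Viability was normalized to DMSO wells and IC50 calculated.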

The test system of data set [12] is Helicobacter pylori. Description: Antimicrobial activity against Helicobacter pylori after 18 to 24 hrs in anaerobic condition by two-fold serial dilutions method. The class given is functional. Put shortly: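 Mueller-Hinton broth preculture grown to log phase (OD600 ~0.6), diluted to ~10^5 bacteria/mL. Serial 1:2 dilutions 0 to 500 µM, 0.2% DMSO final control. Incubated at 37 °C for 18–24 h under anaerobic conditions from a gas-pack system; OD600 read; MIC = lowest concentration without visible growth; triplicate.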

A further data set concerns Cutibacterium acnes. Description: Antimicrobial activity against Propionibacterium acnes after 18 to 24 hrs in aerobic condition by two-fold serial dilutions method. The format is functional.

Consider `O=C1/C(=C/c2ccc(F)cc2)Oc2cc(O)cc(O)c21`, for which the minimal inhibitory concentration (MIC) against Penicillium verrucosum was above 500 µM; with Aspergillus ochraceus it was above 500 µM; with Enterococcus faecalis [2] it was 125 to 250 µM (≈ 34 to 68.1 µg/mL); in data set [4] it was above 500 µM; against Blautia producta [6] it was above 500 µM; in the data set with Bacillus subtilis [8], 31.2 µM (≈ 8.51 µg/mL). The MIC with Bacillus subtilis [11] is 62.5 µM (≈ 17 µg/mL); with Lactococcus lactis it was 15.6 µM (≈ 4.25 µg/mL); with Helicobacter pylori [12] it was above 500 µM; with Cutibacterium acnes it was 31.2 µM (≈ 8.51 µg/mL). Besides, the result in the data set on Blautia producta [1], in the data set with Helicobacter pylori [3], with Citrobacter farmeri, with Escherichia coli, in the data set on Enterococcus faecalis [7] and with Salmonella enterica was Active. In addition, the result (in [9]; in the data set on Acinetobacter baumannii; in the data set with Fusarium verticillioides; in the data set with Clostridium perfringens [10]; with Stachybotrys chartarum) was Active. The outcome with Clostridium perfringens [5] was inactive. Also, the IC50 in the data set on IMR-90 is 620 µM. Also, the Activity result in the data set on IMR-90 was “Dose-dependent effect”.

For the compound `O=C1/C(=C/c2ccccc2)Oc2cc(O)cc(O)c21`, the MIC with Penicillium verrucosum is above 500 µM; in the data set with Aspergillus ochraceus it was above 500 µM; in the data set with Enterococcus faecalis [2] it was 15.6 µM (≈ 3.97 µg/mL); in data set [4], above 500 µM; in the data set with Blautia producta [6], 500 µM (≈ 127 µg/mL); with Bacillus subtilis [8] it was 31.2 µM (≈ 7.95 µg/mL). For the same compound, the MIC in the data set with Bacillus subtilis [11] was 62.5 to 125 µM (≈ 15.9 to 31.8 µg/mL); against Lactococcus lactis, 15.6 µM (≈ 3.97 µg/mL); in the data set with Helicobacter pylori [12] it was 15.6 µM (≈ 3.97 µg/mL); against Cutibacterium acnes, 31.2 µM (≈ 7.95 µg/mL). For the same compound, the result in the data set on Blautia producta [1], in the data set with Helicobacter pylori [3], with Citrobacter farmeri, with Escherichia coli, in the data set with Enterococcus faecalis [7] and in the data set on Salmonella enterica was Active. Also, the result (in data set [9]; with Acinetobacter baumannii; in the data set with Fusarium verticillioides; in the data set with Clostridium perfringens [10]; in the data set on Stachybotrys chartarum) was Active. The result in the data set with Clostridium perfringens [5] was inactive. Besides, the IC50 in the data set on IMR-90 worked out at 250 µM. Further, the Activity result with IMR-90 is on record as “Dose-dependent effect”.

For the compound `COc1cc(/C=C2\Oc3cc(O)cc(O)c3C2=O)ccc1OCc1ccccc1`, the MIC was above 500 µM in the data set on Penicillium verrucosum; above 500 µM with Aspergillus ochraceus; 15.6 to 31.2 µM (≈ 6.09 to 12.2 µg/mL) with Enterococcus faecalis [2]; above 500 µM in [4]; 250 µM (≈ 97.6 µg/mL) against Blautia producta [6]; 3.9 µM (≈ 1.52 µg/mL) against Bacillus subtilis [8]. Besides, the MIC is 7.8 µM (≈ 3.05 µg/mL) with Bacillus subtilis [11], 31.2 µM (≈ 12.2 µg/mL) against Lactococcus lactis, 15.6 µM (≈ 6.09 µg/mL) with Helicobacter pylori [12] and 31.2 µM (≈ 12.2 µg/mL) against Cutibacterium acnes. Besides, the result in the data set with Blautia producta [1], with Helicobacter pylori [3], in the data set with Citrobacter farmeri, in the data set with Escherichia coli, with Enterococcus faecalis [7] and with Salmonella enterica was Active. Besides, the outcome (in [9]; in the data set on Acinetobacter baumannii; in the data set with Fusarium verticillioides; in the data set on Clostridium perfringens [10]; in the data set on Stachybotrys chartarum) was Active. Moreover, the Activity is recorded as 30% with Clostridium perfringens [5] and “Dose-dependent effect” with IMR-90. For the same compound, the IC50 with IMR-90 turned out to be 340 µM.
